Experimental data: ChEMBL document CHEMBL2034980, “N⁴-Phenyl-substituted 2-acetylpyridine thiosemicarbazones: cytotoxicity against human tumor cells, structure-activity relationship studies and investigation on the mechanism of action” (Bioorg Med Chem, 2012)
The source made the active and inactive calls. The calls are words filed in the database; no cut-off is given here.

Legend:
[1] = (§1) Cytotoxicity against human U87 cells expressing wild-type p53 after 48 hrs by MTT assay; assay type: functional, cell-based, U-87MG ATCC; conditions: U-87 MG
In short: (§2)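 MTT assay. Cells were grown in DMEM with 10% FBS and penicillin/streptomycin at 37 °C under 5% CO2, seeded at 1–2×10^3 cells/well and treated 12 h later with 1×10^-12 to 1×10^-5 M ([…] from DMSO stock, final DMSO <0.5%) for 48 h. MTT was added at 0.5 mg mL⁻¹, formazan dissolved in DMSO and read at 570 nm. IC50 is the concentration giving 50% cytotoxicity. Quadruplicates, ≥3 independent experiments.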

T98G [2] = test: Cytotoxicity against human T98G cells expressing mutant p53 after 48 hrs by MTT assay; assay type: functional, cell-based; in short: as §2
MCF7 [3] = test: Cytotoxicity against human MCF7 cells after 48 hrs by MTT assay; assay type: functional, cell-based; conditions: for IC50: MCF7, 48 h; in short: as §2
T98G [4] = test: Induction of apoptosis in human T98G cells assessed as chromatin condensation at 1 uM after 48 hrs by acridine orange/ethidium bromide staining-based microscopy; assay type: functional, cell-based
In short: (§3)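 After 48 h at 1 μM, cells were incubated for 15 min in serum-free medium containing 1 μg mL⁻¹ acridine orange and 1 μg mL⁻¹ ethidium bromide. The medium was removed and cells imaged by inverted fluorescence microscopy (530–650 nm). Green/orange nuclear patterns and acidic cytoplasmic vacuoles were scored.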

U-87MG ATCC [5] = test: as §1; assay type: functional, cell-based; in short: as §2
U-87MG ATCC [6] = test: Induction of apoptosis in human U87 cells assessed as DNA fragmentation at 1 uM after 48 hrs by DAPI staining; assay type: functional, cell-based
In short: (§4)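 Cells were treated at 1 μM for 48 h, washed in PBS and fixed in 70% methanol for 30 min at room temperature. They were stained with 0.4 μg mL⁻¹ DAPI for 1 h in the dark, and nuclear condensation and fragmentation were scored by fluorescence microscopy (385–410 nm).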

MCF7 [7] = test: Induction of apoptosis in human MCF7 cells assessed as chromatin condensation at 1 uM after 48 hrs by DAPI staining; assay type: functional, cell-based; in short: as §4
T98G [8] = test: Induction of apoptosis in human T98G cells assessed as DNA fragmentation at 1 uM after 48 hrs by DAPI staining; assay type: functional, cell-based; in short: as §4
U-87MG ATCC [9] = test: Induction of apoptosis in human U87 cells assessed as membrane blebbing at 1 uM after 48 hrs by DAPI staining; assay type: functional, cell-based
MCF7 [10] = test: Induction of apoptosis in human MCF7 cells assessed as appearance of autophagolysosomes at 1 uM after 48 hrs by acridine orange/ethidium bromide staining-based microscopy; assay type: functional, cell-based; in short: as §3
U-87MG ATCC [11] = test: Induction of apoptosis in human U87 cells assessed as chromatin condensation at 1 uM after 48 hrs by DAPI staining; assay type: functional, cell-based; in short: as §4
U-87MG ATCC [12] = test: Induction of apoptosis in human U87 cells assessed as cell shrinkage at 1 uM after 48 hrs by DAPI staining; assay type: functional, cell-based
MCF7 [13] = test: Induction of apoptosis in human MCF7 cells assessed as cell shrinkage at 1 uM after 48 hrs by DAPI staining; assay type: functional, cell-based
T98G [14] = test: Induction of apoptosis in human T98G cells assessed as appearance of autophagolysosomes at 1 uM after 48 hrs by acridine orange/ethidium bromide staining-based microscopy; assay type: functional, cell-based; in short: as §3
MCF7 [15] = test: Induction of apoptosis in human MCF7 cells assessed as DNA fragmentation at 1 uM after 48 hrs by DAPI staining; assay type: functional, cell-based; in short: as §4
T98G [16] = test: Induction of apoptosis in human T98G cells assessed as cell shrinkage at 1 uM after 48 hrs by DAPI staining; assay type: functional, cell-based
[17] = Haemolytic activity in human RBC after 1 hr by photometry; assay type: ADME, cell-based; conditions: Erythrocyte
In short: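 Human EDTA blood was spun at 700xg for 10 min and the erythrocytes washed three times in cold PBS pH 7.4, then resuspended in it. Cells were incubated with varying compound concentrations for 1 h at 37 °C with shaking. After centrifugation, released haemoglobin was read at 540 nm to give the IC50. Mean ± SD, n = 4.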

U-87MG ATCC [18] = test: Induction of apoptosis in human U87 cells assessed as chromatin condensation at 1 uM after 48 hrs by acridine orange/ethidium bromide staining-based microscopy; assay type: functional, cell-based; in short: as §3
MCF7 [19] = test: Induction of apoptosis in human MCF7 cells assessed as chromatin condensation at 1 uM after 48 hrs by acridine orange/ethidium bromide staining-based microscopy; assay type: functional, cell-based; in short: as §3
T98G [20] = test: Induction of apoptosis in human T98G cells assessed as chromatin condensation at 1 uM after 48 hrs by DAPI staining; assay type: functional, cell-based; in short: as §4
T98G [21] = test: Induction of apoptosis in human T98G cells assessed as irregularities in cellular shape at 1 uM after 48 hrs by DAPI staining; assay type: functional, cell-based
MCF7 [22] = test: Induction of apoptosis in human MCF7 cells assessed as irregularities in cellular shape at 1 uM after 48 hrs by DAPI staining; assay type: functional, cell-based
U-87MG ATCC [23] = test: Induction of apoptosis in human U87 cells assessed as irregularities in cellular shape at 1 uM after 48 hrs by DAPI staining; assay type: functional, cell-based
MCF7 [24] = test: Induction of apoptosis in human MCF7 cells assessed as membrane blebbing at 1 uM after 48 hrs by DAPI staining; assay type: functional, cell-based
U-87MG ATCC [25] = test: Induction of apoptosis in human U87 cells assessed as appearance of autophagolysosomes at 1 uM after 48 hrs by acridine orange/ethidium bromide staining-based microscopy; assay type: functional, cell-based; in short: as §3
T98G [26] = test: Induction of apoptosis in human T98G cells assessed as membrane blebbing at 1 uM after 48 hrs […]; assay type: functional, cell-based

C/C(=N/NC(=S)Nc1ccccc1F)c1ccccn1
IC50 ([1]; read-out: pIC50 (converted)): 5 nM | IC50 (T98G [2]; read-out: pIC50 (converted)): 3.1 nM | IC50 (MCF7 [3]; read-out: pIC50 (converted)): 0.39 nM

C/C(=N/NC(=S)Nc1cccc(F)c1)c1ccccn1
IC50 ([1]; read-out: pIC50 (converted)): 18 nM | IC50 (T98G [2]; read-out: pIC50 (converted)): 12 nM | IC50 (MCF7 [3]; read-out: pIC50 (converted)): 8.99 nM

C/C(=N/NC(=S)Nc1ccc(F)cc1)c1ccccn1
IC50 ([1]; read-out: pIC50 (converted)): 10 nM | IC50 (T98G [2]; read-out: pIC50 (converted)): 17 nM | IC50 (MCF7 [3]; read-out: pIC50 (converted)): 1.2 nM

C/C(=N/NC(=S)Nc1ccc(Cl)cc1)c1ccccn1
IC50 ([1]; read-out: pIC50 (converted)): 1.7 nM | IC50 (T98G [2]; read-out: pIC50 (converted)): 5.9 nM | IC50 (MCF7 [3]; read-out: pIC50 (converted)): 8.49 nM

C/C(=N/NC(=S)Nc1ccccc1I)c1ccccn1
IC50 ([1]; read-out: pIC50 (converted)): 6.1 nM | IC50 (T98G [2]; read-out: pIC50 (converted)): 8.09 nM | IC50 (MCF7 [3]; read-out: pIC50 (converted)): 4.1 nM

C/C(=N/NC(=S)Nc1cccc(I)c1)c1ccccn1
IC50 ([1]; read-out: pIC50 (converted)): 83.9 nM | IC50 (T98G [2]; read-out: pIC50 (converted)): 61 nM | IC50 (MCF7 [3]; read-out: pIC50 (converted)): 45 nM

C/C(=N/NC(=S)Nc1ccc(I)cc1)c1ccccn1
IC50 ([1]; read-out: pIC50 (converted)): 59 nM | IC50 (T98G [2]; read-out: pIC50 (converted)): 64 nM | IC50 (MCF7 [3]; read-out: pIC50 (converted)): 6.61 nM

C/C(=N/NC(=S)Nc1ccccc1[N+](=O)[O-])c1ccccn1
IC50 ([1]; read-out: pIC50 (converted)): 4.3 nM | IC50 (T98G [2]; read-out: pIC50 (converted)): 6.61 nM | IC50 (MCF7 [3]; read-out: pIC50 (converted)): 5.7 nM

C/C(=N/NC(=S)Nc1cccc([N+](=O)[O-])c1)c1ccccn1
IC50 ([1]; read-out: pIC50 (converted)): 69 nM | IC50 (T98G [2]; read-out: pIC50 (converted)): 140 nM | IC50 (MCF7 [3]; read-out: pIC50 (converted)): 38 nM

C/C(=N/NC(=S)Nc1ccc([N+](=O)[O-])cc1)c1ccccn1
IC50 ([1]; read-out: pIC50 (converted)): 160 nM | IC50 (T98G [2]; read-out: pIC50 (converted)): 140 nM | IC50 (MCF7 [3]; read-out: pIC50 (converted)): 52 nM

C/C(=N\NC(=S)Nc1ccccc1)c1ccccn1
IC50 ([1]; read-out: pIC50 (converted)): 1.4 nM | IC50 (T98G [2]; read-out: pIC50 (converted)): 6.81 nM | IC50 (MCF7 [3]; read-out: pIC50 (converted)): 0.18 nM

CC(=NNC(=S)Nc1ccccc1)c1ccccn1 (mixture of isomers)
Activity (T98G [4]): Active | Activity (U-87MG ATCC [5]): Dose-dependent effect | IC50 ([1]; read-out: IC50): 1.4 nM | Activity (U-87MG ATCC [6]): Active | Activity (T98G [2]): Dose-dependent effect | IC50 (T98G [2]; read-out: IC50): 6.8 nM | Activity (MCF7 [7]): Active | Activity (T98G [8]): Active | Activity (U-87MG ATCC [9]): Active | Activity (MCF7 [10]): Active | Activity (U-87MG ATCC [11]): Active | Activity (U-87MG ATCC [12]): Active | Activity (MCF7 [13]): Active | Activity (T98G [14]): Active | Activity (MCF7 [15]): Active | Activity (T98G [16]): Active | IC50 [17]: > 10 µM | Activity (U-87MG ATCC [18]): Active | Activity (MCF7 [19]): Active | Activity (T98G [20]): Active | Activity (T98G [21]): Active | Activity (MCF7 [22]): Active | Activity (U-87MG ATCC [23]): Active | Activity (MCF7 [24]): Active | Activity (U-87MG ATCC [25]): Active | Activity (MCF7 [3]): Dose-dependent effect | IC50 (MCF7 [3]; read-out: IC50): 0.18 nM | Activity (T98G [26]): Active

CC(=NNC(=S)Nc1ccccc1F)c1ccccn1 (mixture of isomers)
Activity (T98G [4]): Active | Activity (U-87MG ATCC [5]): Dose-dependent effect | IC50 ([1]; read-out: IC50): 5 nM | Activity (U-87MG ATCC [6]): Active | Activity (T98G [2]): Dose-dependent effect | IC50 (T98G [2]; read-out: IC50): 3.1 nM | Activity (MCF7 [7]): Active | Activity (T98G [8]): Active | Activity (U-87MG ATCC [9]): Active | Activity (MCF7 [10]): Active | Activity (U-87MG ATCC [11]): Active | Activity (U-87MG ATCC [12]): Active | Activity (MCF7 [13]): Active | Activity (T98G [14]): Active | Activity (MCF7 [15]): Active | Activity (T98G [16]): Active | IC50 [17]: > 10 µM | Activity (U-87MG ATCC [18]): Active | Activity (MCF7 [19]): Active | Activity (T98G [20]): Active | Activity (T98G [21]): Active | Activity (MCF7 [22]): Active | Activity (U-87MG ATCC [23]): Active | Activity (MCF7 [24]): Active | Activity (U-87MG ATCC [25]): Active | Activity (MCF7 [3]): Dose-dependent effect | IC50 (MCF7 [3]; read-out: IC50): 0.39 nM | Activity (T98G [26]): Active

CC(=NNC(=S)Nc1cccc(F)c1)c1ccccn1 (mixture of isomers)
Activity (T98G [4]): Active | Activity (U-87MG ATCC [5]): Dose-dependent effect | IC50 ([1]; read-out: IC50): 18 nM | Activity (U-87MG ATCC [6]): Active | Activity (T98G [2]): Dose-dependent effect | IC50 (T98G [2]; read-out: IC50): 12 nM | Activity (MCF7 [7]): Active | Activity (T98G [8]): Active | Activity (U-87MG ATCC [9]): Active | Activity (MCF7 [10]): Active | Activity (U-87MG ATCC [11]): Active | Activity (U-87MG ATCC [12]): Active | Activity (MCF7 [13]): Active | Activity (T98G [14]): Active | Activity (MCF7 [15]): Active | Activity (T98G [16]): Active | IC50 [17]: > 10 µM | Activity (U-87MG ATCC [18]): Active | Activity (MCF7 [19]): Active | Activity (T98G [20]): Active | Activity (T98G [21]): Active | Activity (MCF7 [22]): Active | Activity (U-87MG ATCC [23]): Active | Activity (MCF7 [24]): Active | Activity (U-87MG ATCC [25]): Active | Activity (MCF7 [3]): Dose-dependent effect | IC50 (MCF7 [3]; read-out: IC50): 9 nM | Activity (T98G [26]): Active

COc1cc([C@@H]2c3cc4c(cc3[C@@H](O[C@@H]3O[C@@H]5CO[C@@H](C)O[C@H]5[C@H](O)[C@H]3O)[C@H]3COC(=O)[C@H]23)OCO4)cc(OC)c1O [ETOPOSIDE]
IC50 ([1]; read-out: IC50): 620 nM | IC50 (T98G [2]; read-out: IC50): 460 nM | IC50 (MCF7 [3]; read-out: IC50): 480 nM
